# Measurements reported in ChEMBL document CHEMBL1140064, “Anxiolytic-like effects of N,N-dialkyl-2-phenylindol-3-ylglyoxylamides by modulation of translocator protein promoting neurosteroid biosynthesis” (J Med Chem, 2008).
# Experiments:
# C6 = assay: Induction of pregnenolone biosynthesis in rat C6 cells assessed as increase in pregnenolone level at 40 uM after 2 hrs by ELISA relative to control; type: functional
# Procedure, shortened: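 Rat C6 glioma cells grown in DMEM with 10% FBS, 2 mM L-glutamine, penicillin/streptomycin, seeded ~10 000 cells/well. Exposed to compound at 40 µM for 2 h at 37 °C, with DMSO/ethanol ≤0.5% (v/v) kept constant. Pregnenolone secreted into the medium measured by competitive ELISA; mean ± SEM of at least three determinations.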
# Translocator protein = Translocator protein (Rattus norvegicus, UniProt P16257); assay: Displacement of [3H]PK11195 from translocator protein in rat kidney mitochondrial membrane; type: cell membranes
# Rattus norvegicus [1] = assay: Anxiolytic activity in Sprague-Dawley rat assessed as reduction of total number of open arm entries at 50 mg/kg, ip after 5 mins by plus-maze test; type: functional; details: route intraperitoneal
# Procedure, shortened: (§1)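 Male Sprague-Dawley rats (180-200 g), group-housed 6/cage at 24 ± 1 °C, 12 h light/dark, free food and water except during testing. Dosed ip. Elevated four-arm maze (two open, two enclosed arms); entries into and time in open arms, and total arm entries, scored over a 5 min session versus vehicle-treated controls.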
# Rattus norvegicus [2] = assay: Anxiolytic activity in Sprague-Dawley rat assessed as increase in total number of open arm entries at 30 mg/kg, ip by plus-maze test; type: functional; details: route intraperitoneal; procedure, shortened: as §1
# Sequence of Translocator protein (P16257 whole entry, looked up): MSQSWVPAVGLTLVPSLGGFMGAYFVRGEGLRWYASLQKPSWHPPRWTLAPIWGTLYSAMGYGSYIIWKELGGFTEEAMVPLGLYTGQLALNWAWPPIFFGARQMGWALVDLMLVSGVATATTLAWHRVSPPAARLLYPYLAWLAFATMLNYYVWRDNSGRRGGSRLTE
smiles,measurement,setting,value
CCCN(CCC)C(=O)C(=O)c1c(-c2ccc(Cl)cc2)[nH]c2ccccc12,Activity,C6,40%
CCCCCCN(CCCCCC)C(=O)C(=O)c1c(-c2ccccc2)[nH]c2ccccc12,Activity,C6,30%
CCCCN(CCCC)C(=O)C(=O)c1c(-c2ccccc2)[nH]c2ccccc12,Activity,C6,23%
CCN(Cc1ccccc1)C(=O)C(=O)c1c(-c2ccc(Cl)cc2)[nH]c2ccccc12,Ki,Translocator protein,1.3 nM
same,Activity,C6,136%
CCCCCCN(CCCCCC)C(=O)C(=O)c1c(-c2ccccc2)[nH]c2c(C)cccc12,Ki,Translocator protein,1.9 nM
same,Activity,C6,63%
CCN(Cc1ccccc1)C(=O)C(=O)c1c(-c2ccccc2)[nH]c2ccccc12,Ki,Translocator protein,11 nM
same,Activity,C6,20%
CCCCN(C)C(=O)C(=O)c1c(-c2ccccc2)[nH]c2ccc(Cl)cc12,Ki,Translocator protein,3.9 nM
same,Activity,C6,70%
CCCCCN(C)C(=O)C(=O)c1c(-c2ccccc2)[nH]c2ccc(Cl)cc12,Ki,Translocator protein,3.6 nM
same,Activity,C6,76%
CCCN(CCC)C(=O)C(=O)c1c(-c2ccccc2)[nH]c2c(Cl)cccc12,Ki,Translocator protein,14 nM
same,Activity,C6,0%
CCCCN(CC)C(=O)C(=O)c1c(-c2ccccc2)[nH]c2ccc(Cl)cc12,Ki,Translocator protein,1.8 nM
same,Activity,C6,72%
CCCCN(C)C(=O)C(=O)c1c(-c2ccc(Cl)cc2)[nH]c2ccc(Cl)cc12,Ki,Translocator protein,0.15 nM
same,Activity,C6,67%
CCCCCCN(CCCCCC)C(=O)C(=O)c1c(-c2ccccc2)[nH]c2c(Cl)cccc12,Ki,Translocator protein,2.4 nM
same,Activity,C6,0%
CCCCN(CCCC)C(=O)C(=O)c1c(-c2ccccc2)[nH]c2c(C)cccc12,Ki,Translocator protein,6 nM
same,Activity,C6,71%
CCN(Cc1ccccc1)C(=O)C(=O)c1c(-c2ccccc2)[nH]c2ccc(F)cc12,Ki,Translocator protein,1.33 nM
CCN(Cc1ccccc1)C(=O)C(=O)c1c(-c2ccc(F)cc2)[nH]c2ccc(Cl)cc12,Ki,Translocator protein,4.01 nM
same,Activity,C6,0%
CCN(Cc1ccccc1)C(=O)C(=O)c1c(-c2ccccc2)[nH]c2c(Cl)cccc12,Ki,Translocator protein,5 nM
same,Activity,C6,0%
CCCN(CCC)C(=O)C(=O)c1c(-c2ccc(F)cc2)[nH]c2ccc(Cl)cc12,Ki,Translocator protein,2.83 nM
same,Activity,C6,42%
CCCCN(CCCC)C(=O)C(=O)c1c(-c2ccc(F)cc2)[nH]c2ccc(Cl)cc12,Ki,Translocator protein,3.05 nM
same,Activity,C6,37%
CCN(Cc1ccccc1)C(=O)C(=O)c1c(-c2ccc(Cl)cc2)[nH]c2ccc(Cl)cc12,Activity,C6,171%
CCN(Cc1ccccc1)C(=O)C(=O)c1c(-c2ccc(C)cc2)[nH]c2ccccc12,Ki,Translocator protein,2.64 nM
same,Activity,C6,86%
CCN(Cc1ccccc1)C(=O)C(=O)c1c(-c2ccccc2)[nH]c2c(C)cccc12,Ki,Translocator protein,2.3 nM
same,Activity,C6,0%
CCN(Cc1ccccc1)C(=O)C(=O)c1c(-c2ccccc2)[nH]c2ccc(Cl)cc12,Ki,Translocator protein,4.6 nM
same,Activity,C6,85%
CCCCN(C)C(=O)C(=O)c1c(-c2ccc(Cl)cc2)[nH]c2ccccc12,Ki,Translocator protein,11 nM
CCCCN(CC)C(=O)C(=O)c1c(-c2ccc(Cl)cc2)[nH]c2ccccc12,Ki,Translocator protein,3.6 nM
same,Activity,C6,32%
CCN(C)C(=O)C(=O)c1c(-c2ccc(Cl)cc2)[nH]c2ccc(Cl)cc12,Ki,Translocator protein,9.54 nM
same,Activity,C6,0%
CCCCN(C)C(=O)C(=O)c1c(-c2ccccc2)[nH]c2ccccc12,Ki,Translocator protein,53.3 nM
same,Activity,C6,32%
CCN(Cc1ccccc1)C(=O)C(=O)c1c(-c2ccc(C(F)(F)F)cc2)[nH]c2ccccc12,Ki,Translocator protein,1 nM
CCCCN(CCCC)C(=O)C(=O)c1c(-c2ccccc2)[nH]c2c(Cl)cccc12,Ki,Translocator protein,3.4 nM
same,Activity,C6,0%
CCN(Cc1ccccc1)C(=O)C(=O)c1c(-c2ccc(F)cc2)[nH]c2ccccc12,Ki,Translocator protein,1.68 nM
same,Activity,C6,96%
CCN(Cc1ccccc1)C(=O)C(=O)c1c(-c2ccccc2)[nH]c2ccc([N+](=O)[O-])cc12,Ki,Translocator protein,18.3 nM
same,Activity,C6,0%
CCCN(CCC)C(=O)C(=O)c1c(-c2ccccc2)[nH]c2ccc(F)cc12,Ki,Translocator protein,2.67 nM
same,Activity,C6,66%
CCCCN(CCCC)C(=O)C(=O)c1c(-c2ccc(C(F)(F)F)cc2)[nH]c2ccccc12,Ki,Translocator protein,1.16 nM
same,Activity,C6,60%
CCCCCCN(CCCCCC)C(=O)C(=O)c1c(-c2ccc(C(F)(F)F)cc2)[nH]c2ccccc12,Ki,Translocator protein,1 nM
same,Activity,C6,85%
CCCCN(CCCC)C(=O)C(=O)c1c(-c2ccc(F)cc2)[nH]c2ccc(F)cc12,Ki,Translocator protein,4.36 nM
same,Activity,C6,91%
CCCCCCN(CCCCCC)C(=O)C(=O)c1c(-c2ccc([N+](=O)[O-])cc2)[nH]c2ccccc12,Ki,Translocator protein,0.23 nM
same,Activity,C6,88%
CCCCCCN(CCCCCC)C(=O)C(=O)c1c(-c2ccc(F)cc2)[nH]c2ccc(F)cc12,Ki,Translocator protein,0.95 nM
same,Activity,C6,40%
CCCCN(CCCC)C(=O)C(=O)c1c(-c2ccc([N+](=O)[O-])cc2)[nH]c2ccccc12,Ki,Translocator protein,0.27 nM
same,Activity,C6,64%
CCCCCCN(CCCCCC)C(=O)C(=O)c1c(-c2ccccc2)[nH]c2ccc(F)cc12,Ki,Translocator protein,0.37 nM
same,Activity,C6,36%
CCCN(CCC)C(=O)C(=O)c1c(-c2ccccc2)[nH]c2ccc(OC)cc12,Ki,Translocator protein,328 nM
same,Activity,C6,45%
CCCN(CCC)C(=O)C(=O)c1c(-c2ccccc2)[nH]c2ccc([N+](=O)[O-])cc12,Ki,Translocator protein,20.2 nM
same,Activity,C6,91%
CCCCN(CCCC)C(=O)C(=O)c1c(-c2ccccc2)[nH]c2ccc(OC)cc12,Ki,Translocator protein,65.2 nM
same,Activity,C6,36%
CCCCCCN(CCCCCC)C(=O)C(=O)c1c(-c2ccccc2)[nH]c2ccc(OC)cc12,Ki,Translocator protein,35.5 nM
same,Activity,C6,87%
CCN(Cc1ccccc1)C(=O)C(=O)c1c(-c2ccccc2)[nH]c2ccc(OC)cc12,Ki,Translocator protein,69.5 nM
CCCCCN(C)C(=O)C(=O)c1c(-c2ccc(Cl)cc2)[nH]c2ccccc12,Ki,Translocator protein,3.4 nM
same,Activity,C6,65%
CCCN(CCC)C(=O)C(=O)c1c(-c2ccccc2)[nH]c2c(C)cccc12,Ki,Translocator protein,25 nM
same,Activity,C6,129%
CCN(C)C(=O)C(=O)c1c(-c2ccccc2)[nH]c2ccccc12,Ki,Translocator protein,940 nM
CCN(Cc1ccccc1)C(=O)C(=O)c1c(-c2ccc(F)cc2)[nH]c2ccc(F)cc12,Ki,Translocator protein,1.67 nM
CCCCN(CC)C(=O)C(=O)c1c(-c2ccc(Cl)cc2)[nH]c2ccc(Cl)cc12,Ki,Translocator protein,0.36 nM
same,Activity,C6,11%
CCCCCN(C)C(=O)C(=O)c1c(-c2ccccc2)[nH]c2ccccc12,Ki,Translocator protein,12.1 nM
same,Activity,C6,36%
CCN(Cc1ccccc1)C(=O)C(=O)c1c(-c2ccc([N+](=O)[O-])cc2)[nH]c2ccccc12,Ki,Translocator protein,0.55 nM
same,Activity,C6,103%
CCCCCCN(CCCCCC)C(=O)C(=O)c1c(-c2ccc(F)cc2)[nH]c2ccc(Cl)cc12,Ki,Translocator protein,7.75 nM
same,Activity,Rattus norvegicus [1],2
same,Activity,Rattus norvegicus [2],9.8
same,Activity,C6,135%
CCCCCN(C)C(=O)C(=O)c1c(-c2ccc(Cl)cc2)[nH]c2ccc(Cl)cc12,Ki,Translocator protein,0.18 nM
same,Activity,C6,31%
CCCN(CCC)C(=O)C(=O)c1c(-c2ccc(F)cc2)[nH]c2ccc(F)cc12,Ki,Translocator protein,6.73 nM
same,Activity,C6,17%
CCCCCCN(CCCCCC)C(=O)C(=O)c1c(-c2ccccc2)[nH]c2ccc([N+](=O)[O-])cc12,Ki,Translocator protein,30.3 nM
same,Activity,C6,115%
CCCCN(CCCC)C(=O)C(=O)c1c(-c2ccccc2)[nH]c2ccc([N+](=O)[O-])cc12,Ki,Translocator protein,21.6 nM
same,Activity,C6,102%
CCCCN(CCCC)C(=O)C(=O)c1c(-c2ccccc2)[nH]c2ccc(F)cc12,Ki,Translocator protein,4 nM
same,Activity,C6,88%
CCCN(CCC)C(=O)C(=O)c1c(-c2ccc([N+](=O)[O-])cc2)[nH]c2ccccc12,Ki,Translocator protein,0.95 nM
same,Activity,C6,70%
CCCN(CCC)C(=O)C(=O)c1c(-c2ccc(C(F)(F)F)cc2)[nH]c2ccccc12,Ki,Translocator protein,1.69 nM
same,Activity,C6,66%
CCCCN(CC)C(=O)C(=O)c1c(-c2ccccc2)[nH]c2ccccc12,Ki,Translocator protein,12.6 nM
same,Activity,C6,43%
CCCN(CCC)C(=O)C(=O)c1c(-c2ccccc2)[nH]c2ccc(Cl)cc12,Activity,C6,10%
CCCN(CCC)C(=O)C(=O)c1c(-c2ccc(Cl)cc2)[nH]c2ccc(Cl)cc12,Activity,C6,49%
CCCN(CCC)C(=O)C(=O)c1c(-c2ccccc2)[nH]c2ccccc12,Activity,C6,8%
CCC(C)N(C)C(=O)c1cc2ccccc2c(-c2ccccc2Cl)n1 (stereo not given) [PK-11195],Activity,C6,48%
CN1C(=O)CN=C(c2ccc(Cl)cc2)c2cc(Cl)ccc21 [RO-54864],Activity,C6,41%
